Converted amounts (≈) assume the structure as drawn. The source made the active and inactive calls.
Assays:
NCI-H460 [1] = test: Induction of apoptosis in human NCI-H460 cells assessed as live cells at 25 uM after 72 hrs by annexin-V/propidium iodide staining-based flow cytometric analysis (reference value: 98.3%); assay type: functional
NCI-H460 [2] = test: Induction of apoptosis in human NCI-H460 cells assessed as early apoptotic cells at 25 uM after 72 hrs by annexin-V/propidium iodide staining-based flow cytometric analysis (reference value: 0.3%); assay type: functional
NCI-H460 [3] = test: Induction of apoptosis in human NCI-H460 cells assessed as late apoptotic/necrotic cells at 25 uM after 72 hrs by annexin-V/propidium iodide staining-based flow cytometric analysis (reference value: 0.2%); assay type: functional
NCI-H460 [4] = test: Induction of apoptosis in human NCI-H460 cells assessed as dead cells at 25 uM after 72 hrs by annexin-V/propidium iodide staining-based flow cytometric analysis (reference value: 1.2%); assay type: functional
NCI-H460 [5] = test: Induction of apoptosis in multidrug resistant human NCI-H460 cells assessed as live cells at 25 uM after 72 hrs by annexin-V/propidium iodide staining-based flow cytometric analysis (reference value: 96.4%); assay type: functional
NCI-H460 [6] = test: Induction of apoptosis in multidrug resistant human NCI-H460 cells assessed as early apoptotic cells at 25 uM after 72 hrs by annexin-V/propidium iodide staining-based flow cytometric analysis (reference value: 1.1%); assay type: functional
NCI-H460 [7] = test: Induction of apoptosis in multidrug resistant human NCI-H460 cells assessed as late apoptotic/necrotic cells at 25 uM after 72 hrs by annexin-V/propidium iodide staining-based flow cytometric analysis (reference value: 1%); assay type: functional
NCI-H460 [8] = test: Induction of apoptosis in multidrug resistant human NCI-H460 cells assessed as dead cells at 25 uM after 72 hrs by annexin-V/propidium iodide staining-based flow cytometric analysis (reference value: 1.5%); assay type: functional
[9] = Induction of apoptosis in human HaCaT cells assessed as live cells at 25 uM after 72 hrs by annexin-V/propidium iodide staining-based flow cytometric analysis (reference value: 96.8%); assay type: cell-based; settings: read-out: Activity
HaCaT [10] = test: Induction of apoptosis in human HaCaT cells assessed as early apoptotic cells at 25 uM after 72 hrs by annexin-V/propidium iodide staining-based flow cytometric analysis (reference value: 0.2%); assay type: cell-based
HaCaT [11] = test: Induction of apoptosis in human HaCaT cells assessed as late apoptotic/necrotic cells at 25 uM after 72 hrs by annexin-V/propidium iodide staining-based flow cytometric analysis (reference value: 0.2%); assay type: cell-based
HaCaT [12] = test: Induction of apoptosis in human HaCaT cells assessed as dead cells at 25 uM after 72 hrs by annexin-V/propidium iodide staining-based flow cytometric analysis (reference value: 2.8%); assay type: cell-based
NCI-H460 [13] = test: Cytotoxicity against human NCI-H460 cells after 72 hrs by MTT assay; assay type: functional, cell-based; settings: NCI-H460, 72 h
Method in brief: (§1)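 Seeding in 96-well plates at 1000 (NCI-H460), 2000 (NCI-H460/R) or 4000 (HaCaT) cells/well, treated after 24 h for 72 h. MTT at 0.4 mg/mL final, 4 h at 37 °C. Formazan dissolved in DMSO, absorbance read at 540 nm. Inhibition % = (1 − A treated/A untreated)×100. IC30 and IC50 obtained by linear regression.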

NCI-H460 [14] = test: Cytotoxicity against multidrug resistant human NCI-H460 cells after 72 hrs by MTT assay; assay type: functional, cell-based; settings: NCI-H460, 72 h; method in brief: as §1
HaCaT [15] = test: Cytotoxicity against human HaCaT cells after 72 hrs by MTT assay; assay type: cell-based; settings: for IC50: Homo sapiens, HaCaT; for IC30: human, hacat; method in brief: as §1
[16] = Selectivity ratio of IC30/IC50 for human HaCaT cells to IC30/IC50 for human NCI-H460 cells; assay type: ADME, cell-based; settings: HaCaT cells versus NCI-H460 cells
Method in brief: (§2)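 Fold threshold of 1.5 used to call selectivity to cancer cells, resistance, or selectivity to MDR cells.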

[17] = Selectivity ratio of IC30/IC50 for human HaCaT cells to IC30/IC50 for multidrug resistant human NCI-H460 cells; assay type: ADME, cell-based; settings: HaCaT cells versus multidrug resistant NCI-H460 cells; method in brief: as §2
NCI-H460 [18] = test: Induction of superoxide anion generation in human NCI-H460 cells at 25 uM after 72 hrs by DHE staining-based flow cytometric analysis relative to control; assay type: functional, cell-based
Method in brief: (§3)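 Seeded as for cell death (50,000 or 100,000 cells/well), treated 72 h at 25 µM, with CDDP 5 µM as control. Adherent cells trypsinized and loaded with 1 µM DHE for 30 min at 37 °C in the dark, then washed twice in PBS. Flow cytometry at ex 488/em 585 nm (FL2-H). Mean fluorescence intensity corrected for autofluorescence and compared with untreated control.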

NCI-H460 [19] = test: Induction of superoxide anion generation in multidrug resistant human NCI-H460 cells at 25 uM after 72 hrs by DHE staining-based flow cytometric analysis relative to control; assay type: functional, cell-based; method in brief: as §3
Micrococcus luteus [20] = test: Antibacterial activity against Micrococcus luteus ATCC 4698 by broth microdilution method; assay type: functional; settings: NCTC 2665
Method in brief: (§4)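 Broth microdilution per NCCLS. Compounds dissolved in DMSO as 10 mg/mL stock, diluted in Mueller Hinton broth (bacteria) or Sabouraud dextrose broth (fungi). Amikacin served as the positive control for bacteria and nystatin for fungi.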

Clostridium sporogenes = test: Antibacterial activity against Clostridium sporogenes ATCC 19404 by broth microdilution method; assay type: functional; method in brief: as §4
Escherichia coli = test: Antibacterial activity against Escherichia coli ATCC 25922 by broth microdilution method; assay type: functional; method in brief: as §4
Salmonella enteritidis = test: Antibacterial activity against Salmonella enterica subsp. enterica serovar Enteritidis ATCC 13076 by broth microdilution method; assay type: functional; method in brief: as §4
Pseudomonas aeruginosa = test: Antibacterial activity against Pseudomonas aeruginosa ATCC 9027 by broth microdilution method; assay type: functional; method in brief: as §4
Candida albicans = test: Antifungal activity against Candida albicans ATCC 10231 by broth microdilution method; assay type: functional; method in brief: as §4
Saccharomyces cerevisiae = test: Antifungal activity against Saccharomyces cerevisiae ATCC 9763 by broth microdilution method; assay type: functional; method in brief: as §4
Aspergillus brasiliensis = test: Antifungal activity against Aspergillus brasiliensis ATCC 16404 by broth microdilution method; assay type: functional; method in brief: as §4
NCI-H460 [21] = test: Selectivity ratio of IC30/IC50 for human NCI-H460 cells to IC30/IC50 for multidrug resistant human NCI-H460 cells; assay type: functional; method in brief: as §2
Staphylococcus aureus = test: Antibacterial activity against Staphylococcus aureus ATCC 6538 by broth microdilution method; assay type: functional; method in brief: as §4
Bacillus spizizenii = test: Antibacterial activity against Bacillus subtilis ATCC 6633 by broth microdilution method; assay type: functional; method in brief: as §4
Micrococcus luteus [22] = test: Antibacterial activity against Micrococcus luteus ATCC 10240 by broth microdilution method; assay type: functional; method in brief: as §4

Compound	Activity (NCI-H460 [1]) [%]	Activity (NCI-H460 [2]) [%]	Activity (NCI-H460 [3]) [%]	Activity (NCI-H460 [4]) [%]	Activity (NCI-H460 [5]) [%]	Activity (NCI-H460 [6]) [%]	Activity (NCI-H460 [7]) [%]	Activity (NCI-H460 [8]) [%]	viability at 72 h, 25 µM [9] [%]	Activity (HaCaT [10]) [%]	Activity (HaCaT [11]) [%]	Activity (HaCaT [12]) [%]	IC30 (NCI-H460 [13]) [µM]	IC50 (NCI-H460 [13]) [µM]	IC30 (NCI-H460 [14]) [µM]	IC50 (NCI-H460 [14]) [µM]	IC50 (HaCaT [15]) [µM]	IC30 (HaCaT [15]) [µM]	selectivity ratio [16]	selectivity ratio [17]	other results
CC1=CCC[C@H]2[C@](C)(CC3=CC(=O)C=CC3=O)[C@@H](C)CC[C@]12C [AVARONE]	74	3.4	16.3	6.3	65.8	2.6	22.7	8.9	78.3	2.5	10.1	9.1	36	84	10	24	37	16	≤ 1.5	≤ 1.5	Activity (NCI-H460 [18]): Active; Activity (NCI-H460 [19]): Active
CC(C)(C)C1=CC(=O)C=C(NCc2ccccc2)C1=O	–	–	–	–	–	–	–	–	–	–	–	–	5	14	3	10	21	12	≤ 1.5	≤ 1.5	MIC (Micrococcus luteus [20]): 4650 µM (≈ 1250 µg/mL); MIC (Clostridium sporogenes): 2320 µM (≈ 626 µg/mL); MIC (Escherichia coli): 9 µM (≈ 2.42 µg/mL); MIC (Salmonella enteritidis): 4650 µM (≈ 1250 µg/mL); MIC (Pseudomonas aeruginosa): 2320 µM (≈ 626 µg/mL); MIC (Candida albicans): 2320 µM (≈ 626 µg/mL); MIC (Saccharomyces cerevisiae): 2320 µM (≈ 626 µg/mL); MIC (Aspergillus brasiliensis): 2320 µM (≈ 626 µg/mL); selectivity ratio (NCI-H460 [21]): <=1.5; MIC (Staphylococcus aureus): 9 µM (≈ 2.42 µg/mL); MIC (Bacillus spizizenii): 2320 µM (≈ 626 µg/mL); MIC (Micrococcus luteus [22]): 9 µM (≈ 2.42 µg/mL)
CCCCNC1=CC(=O)C=C(C[C@]2(C)[C@@H](C)CC[C@]3(C)C(C)=CCC[C@@H]23)C1=O	–	–	–	–	–	–	–	–	–	–	–	–	9	16	3	6	16	11	–	–	selectivity ratio (NCI-H460 [21]): <=1.5
CCCCCCCCNC1=CC(=O)C(C[C@]2(C)[C@@H](C)CC[C@]3(C)C(C)=CCC[C@@H]23)=CC1=O	95.1	0	0.3	4.6	96.1	0.1	0.7	3.1	93.4	0.1	0.7	5.8	> 100	> 100	> 100	> 100	> 100	> 100	–	–	Activity (NCI-H460 [19]): inactive
